# According to the M2OR odorant receptor database:
# Test system: T1, A0A140T8K0
# T1 sequence (whole entry): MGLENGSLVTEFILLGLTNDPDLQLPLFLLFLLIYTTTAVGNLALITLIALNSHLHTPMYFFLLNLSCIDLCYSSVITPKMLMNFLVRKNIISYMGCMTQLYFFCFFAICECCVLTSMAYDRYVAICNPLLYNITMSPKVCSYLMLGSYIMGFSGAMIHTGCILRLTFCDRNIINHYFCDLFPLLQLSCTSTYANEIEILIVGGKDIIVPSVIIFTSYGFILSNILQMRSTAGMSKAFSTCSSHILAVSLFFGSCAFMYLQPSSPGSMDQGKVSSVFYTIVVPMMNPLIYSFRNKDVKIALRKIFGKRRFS
# Conditions: stereoisomer not certain
# Method in brief: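 Assay methods differ from source to source, frequently being transient luciferase assays in mammalian cell lines. For each receptor–molecule pair, the label responsive (active) applies when the original authors judged the measured signal statistically different from baseline, and non-responsive (inactive) applies otherwise.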
row,Compound,odorant receptor agonist call
1,CCCO,inactive
2,CCCC(C)C(=O)OCC (stereo unspecified),inactive
3,CCCCCCCCC=CC=O,inactive
4,COc1nccnc1C,inactive
5,O=C(O)CCCCCBr,inactive
6,CCCCC=O,inactive
7,Cc1c(C)c(C)c(C=O)c(C)c1C,inactive
8,O=C(O)CCCCCCCCC(=O)O,active
9,OCCCCCCCCCO,inactive
10,CCSCC,inactive
11,C=C(CC)CCCC(C)(C)O,inactive
12,CCCCCCCCOC=O,active
13,CCCCCCCCCCCO,inactive
14,CCCCCCC(C=O)=Cc1ccccc1,inactive
15,CC1(C)CC(=O)CC(=O)C1,inactive
16,CCCCCCC(=O)OCCCC,inactive
17,CC(=O)OCc1ccc2c(c1)OCO2,inactive
18,CCN(CC)CC,inactive

row,Compound,odorant receptor agonist call
1,Cc1ccc(OC(=O)C(C)C)cc1,inactive
2,CC(C)CCN,inactive
3,CC(=O)OC1(C)CCC23CC1C(C)(C)C2CCC3C (stereo unspecified),inactive
4,CC(C)=C1CCC(C)CC1=O (stereo unspecified),inactive
5,CCCCCOC(=O)CC,inactive
6,OCC=Cc1ccccc1,inactive
7,CCOC(=O)C(C)CC (stereo unspecified),inactive
8,CC=CC(=O)C1=C(C)CCCC1(C)C,inactive
9,CCCCCC(C)O (stereo unspecified),inactive
10,COc1ccccc1,inactive
11,CCC(C)O (stereo unspecified),inactive
12,Cc1ccc2c(c1)OCC(=O)CO2,inactive
13,CSSCc1ccco1,inactive
14,CSSSC,inactive
15,C=C(C)C1CC=C(C)CC1 (stereo unspecified),inactive
16,O=C(OCc1ccccc1)c1ccccc1O,inactive
17,CC(=O)C=CC1=C(C)CCCC1(C)C,inactive
18,COC(OC)c1ccccc1,inactive
